Activity calls are given as the source filed them. The calls are words filed in the database; no cut-off is given here.
Assays:
[1] = Cytotoxicity against Pgp deficient human LCC6 cells after 72 hrs by sulforhodamine B test; format: functional, cell-based; settings: C6, 72 h
MCF7 [2] = experiment: Resistance index, Ratio of IC50 for multidrug resistant Pgp expressing human NCI/ADR cells to IC50 for Pgp deficient human MCF7 cells; format: functional; design: reference not given here
MCF7 [3] = experiment: Cytotoxicity against Pgp deficient human MCF7 cells after 72 hrs by sulforhodamine B test; format: functional, cell-based; settings: MCF7, 72 h
Bos taurus [4] = species on record: Bos taurus; experiment: Induction of calf brain tubulin polymerization at 10 uM by spectrophotometric assay
How it was run: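 Calf brain microtubule protein diluted to 1 mg/mL in MES buffer with 3 M glycerol; taxoid at 10 µM. Assembly followed at 37 °C as turbidity change at 350 nm. 6 mM CaCl2 added after 50 min to follow depolymerization. Tubulin is 85% of the protein. Runs used either centrifuged tubulin or tubulin used as stored, with 1 mM GTP in some runs.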

[5] = Cytotoxicity against multidrug resistant Pgp expressing human LCC6 cells after 72 hrs by sulforhodamine B test; format: functional, cell-based; settings: LCC-6, 72 h
Bos taurus [6] = species on record: Bos taurus; experiment: Induction of calf brain tubulin polymerization at 10 uM in absence of GTP by spectrophotometric assay
[7] = Cytotoxicity against multidrug resistant Pgp expressing human NCI/ADR cells after 72 hrs by sulforhodamine B test; format: functional, cell-based; settings: NCI/ADR-RES
C6 = experiment: Resistance index, Ratio of IC50 for multidrug resistant Pgp expressing human LCC6 cells to IC50 for Pgp deficient human LCC6 cells; format: functional; design: reference not given here
DLD-1 [8] = experiment: Antitumor activity against Pgp expressing multidrug resistant human DLD1 cells xenografted SCID mouse assessed as tumor growth delay at 20 mg/kg, iv administered for 3 days; format: functional
How it was run: (§1)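 Female SCID mice (6-8 weeks), 5 per treated group, 10 untreated controls, bearing DLD-1 (Pgp+) human colon xenografts. Dosing was iv by tail vein from day 5 after implant, ×3. Stock was 30 mg/mL in Tween-80/ethanol 1:1, diluted in 0.9% saline. Caliper volume V=0.4·l·w² every 3-4 days. Growth delay was time to 600 mm3, interpolated from log(volume) vs time. Cox-Mantel test was used versus control. Cure meant no palpable tumor on day 167.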

Mus musculus = experiment: Toxicity in Pgp expressing multidrug resistant human DLD1 cells xenografted SCID mouse at 20 mg/kg, iv administered for 3 days; format: organism-based, DLD-1; design: dose 20 mg/kg, route intravenous; settings: in vivo, 72 h
How it was run: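 Female SCID mice with DLD-1 (Pgp+) colon xenografts, 5 per group. Dosing was iv by tail vein, 20 mg/kg ×3 from day 5 post-implant, in Tween-80/ethanol diluted with saline. Toxicity was counted as animals that died or lost more than 20% body weight.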

A2780 = experiment: Cytotoxicity against human A2780 cells after 72 hrs; format: functional, cell-based; settings: A2780, 72 h
DLD-1 [9] = experiment: Antitumor activity against Pgp expressing multidrug resistant human DLD1 cells xenografted SCID mouse assessed as tumor growth at 20 mg/kg, iv administered for 3 days after 167 days; format: functional, organism-based; design: dose 20 mg/kg; how it was run: as §1
[10] = Cytotoxicity against paclitaxel resistant human 1A9PTX22 cells expressing class 1 beta-tubulin mutant after 72 hrs; format: functional, cell-based; settings: 1A9/ptx-22, 72 h
[11] = Cytotoxicity against paclitaxel resistant human 1A9PTX10 cells expressing class 1 beta-tubulin mutant after 72 hrs; format: functional, cell-based; settings: 1A9/ptx-10, 72 h
BXPC-3 = experiment: Cytotoxicity against multidrug resistant human BxPC3 cells after 72 hrs by MTT assay; format: functional, cell-based; settings: BXPC-3, 72 h
How it was run: (§2)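 Pancreatic lines were cultured per ATCC, seeded at 2.5 × 10^4 cells/well and allowed to adhere overnight. The medium was replaced with drug diluted from a 10 mM DMSO stock, or vehicle, for 72 h, in triplicate, with at least three independent trials. MTT at 0.5 mg/mL was added for 3 h, formazan was dissolved in acidified isopropanol, and A570 was read. IC50 came from sigmoid-Emax nonlinear regression.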

Bos taurus [12] = species on record: Bos taurus; experiment: Induction of calf brain tubulin polymerization at 10 uM after 12 mins in presence of GTP by spectrophotometric assay
How it was run: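 Calf brain microtubule protein, 1 mg/mL in MES buffer with 3 M glycerol, was assembled at 37 °C with 1 mM GTP and 10 µM drug. Turbidity was followed at 350 nm. Tubulin stored in liquid nitrogen was centrifuged just before use and adjusted to 1 mg/mL. CaCl2 (6 mM) was added at 50 min to follow depolymerization.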

DLD-1 [13] = experiment: Antitumor activity against Pgp expressing multidrug resistant human DLD1 cells xenografted SCID mouse assessed as tumor growth delay at 40 mg/kg, iv administered for 3 days; format: functional; how it was run: as §1
DLD-1 [14] = experiment: Antitumor activity against Pgp expressing multidrug resistant human DLD1 cells xenografted SCID mouse assessed as tumor growth at 10 mg/kg, iv administered for 3 days after 167 days; format: functional, organism-based; design: dose 10 mg/kg; how it was run: as §1
[15] = Cytotoxicity against human primary pancreatic ductal cells after 72 hrs by MTT assay; format: cell-based
CFPAC-1 [16] = experiment: Cytotoxicity against multidrug resistant human CFPAC1 cells after 72 hrs by MTT assay; format: functional, cell-based; settings: CFPAC-1, 72 h; how it was run: as §2
MIA PaCa-2 = experiment: Cytotoxicity against multidrug resistant human MIAPaCa2 cells after 72 hrs by MTT assay; format: functional, cell-based; settings: MIA PaCa-2, 72 h; how it was run: as §2
DLD-1 [17] = experiment: Antitumor activity against Pgp expressing multidrug resistant human DLD1 cells xenografted SCID mouse assessed as tumor growth delay at 10 mg/kg, iv administered for 3 days; format: functional; how it was run: as §1
CFPAC-1 [18] = experiment: Antitumor activity against mdr1 expressing multidrug resistant human CFPAC1 cells xenografted Swiss mouse assessed as reduction in tumor volume at 20 mg/kg, iv administered for 3 days after 8 weeks; format: functional, organism-based; design: dose 20 mg/kg
How it was run: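 CFPAC-1 (mdr1-high) pancreatic cells, 1 × 10^6 in 200 µL PBS, were injected into both flanks. Treatment began on day 19 at about 100 mm3. Dosing was iv by tail vein on days 19, 22 and 25 at 20 mg/kg each (60 mg/kg total). Stock was 30 mg/mL in Tween-80/ethanol 1:1, diluted in PBS to 0.2 mL. Caliper volume was V=0.4·l·w².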

PANC-1 = experiment: Cytotoxicity against multidrug resistant human PANC1 cells after 72 hrs by MTT assay; format: functional, cell-based; settings: PANC-1, 72 h; how it was run: as §2

| Compound | IC50 [5] | Activity (Bos taurus [6]) | IC50 [7] | Activity (DLD-1 [8]) | IC50 (A2780) | Activity (DLD-1 [9]) | IC50 [10] | IC50 [11] | further results |
| --- | --- | --- | --- | --- | --- | --- | --- | --- | --- |
| COC(=O)O[C@H]1C(=O)[C@@]2(C)[C@H]([C@H](OC(=O)c3cccc(OC)c3)[C@]3(O)C[C@H](OC(=O)[C@H](O)[C@H](C=C(C)C)NC(=O)OC(C)(C)C)C(C)=C1C3(C)C)[C@]1(OC(C)=O)CO[C@@H]1C[C@@H]2O | 1.6 nM | Active | 1.4 nM | – | – | – | – | – | IC50 [1]: 0.6 nM; Ratio IC50 (MCF7 [2]): 3.5; IC50 (MCF7 [3]): 0.4 nM; Activity (Bos taurus [4]): Active; Ratio IC50 (C6): 2.7 |
| CC(=O)O[C@H]1C(=O)[C@@]2(C)[C@H]([C@H](OC(=O)c3ccccc3)[C@]3(O)C[C@H](OC(=O)[C@H](O)[C@@H](NC(=O)c4ccccc4)c4ccccc4)C(C)=C1C3(C)C)[C@]1(OC(C)=O)CO[C@@H]1C[C@@H]2O [PACLITAXEL] | 346 nM | – | 300 nM | 8 days | 1.38 nM | inactive | 161 nM | 533 nM | Activity (Mus musculus): Non-toxic |
| CC(=O)O[C@@]12CO[C@@H]1C[C@H](O)[C@@]1(C)C(=O)[C@H](OC(=O)C3CC3)C3=C(C)[C@@H](OC(=O)[C@H](O)[C@H](C=C(C)C)NC(=O)OC(C)(C)C)C[C@@](O)([C@@H](OC(=O)c4ccccc4)[C@H]21)C3(C)C | – | Active | 3.9 nM | >150 days | 0.44 nM | Active | 3.94 nM | 9 nM | IC50 (BXPC-3): 1.04 nM; Activity (Bos taurus [12]): 90%; Activity (DLD-1 [13]): >150 days; Activity (DLD-1 [14]): inactive; Activity [15]: Non-toxic; IC50 (CFPAC-1 [16]): 0.83 nM; IC50 (MIA PaCa-2): 0.92 nM; Activity (DLD-1 [17]): 37 days; Activity (CFPAC-1 [18]): Active; IC50 (PANC-1): 3.68 nM |

Source: ChEMBL document CHEMBL1150351, “Design, synthesis, and biological evaluation of new-generation taxoids” (J Med Chem, 2008)
